The results in this text go back to ChEMBL document CHEMBL1255211, “Novel azulene-based derivatives as potent multi-receptor tyrosine kinase inhibitors” (Bioorg Med Chem Lett, 2010).

Data set [1] concerns the target T1, Receptor-type tyrosine-protein kinase FLT3 (Homo sapiens, UniProt P36888).
T1 sequence (P36888 whole entry): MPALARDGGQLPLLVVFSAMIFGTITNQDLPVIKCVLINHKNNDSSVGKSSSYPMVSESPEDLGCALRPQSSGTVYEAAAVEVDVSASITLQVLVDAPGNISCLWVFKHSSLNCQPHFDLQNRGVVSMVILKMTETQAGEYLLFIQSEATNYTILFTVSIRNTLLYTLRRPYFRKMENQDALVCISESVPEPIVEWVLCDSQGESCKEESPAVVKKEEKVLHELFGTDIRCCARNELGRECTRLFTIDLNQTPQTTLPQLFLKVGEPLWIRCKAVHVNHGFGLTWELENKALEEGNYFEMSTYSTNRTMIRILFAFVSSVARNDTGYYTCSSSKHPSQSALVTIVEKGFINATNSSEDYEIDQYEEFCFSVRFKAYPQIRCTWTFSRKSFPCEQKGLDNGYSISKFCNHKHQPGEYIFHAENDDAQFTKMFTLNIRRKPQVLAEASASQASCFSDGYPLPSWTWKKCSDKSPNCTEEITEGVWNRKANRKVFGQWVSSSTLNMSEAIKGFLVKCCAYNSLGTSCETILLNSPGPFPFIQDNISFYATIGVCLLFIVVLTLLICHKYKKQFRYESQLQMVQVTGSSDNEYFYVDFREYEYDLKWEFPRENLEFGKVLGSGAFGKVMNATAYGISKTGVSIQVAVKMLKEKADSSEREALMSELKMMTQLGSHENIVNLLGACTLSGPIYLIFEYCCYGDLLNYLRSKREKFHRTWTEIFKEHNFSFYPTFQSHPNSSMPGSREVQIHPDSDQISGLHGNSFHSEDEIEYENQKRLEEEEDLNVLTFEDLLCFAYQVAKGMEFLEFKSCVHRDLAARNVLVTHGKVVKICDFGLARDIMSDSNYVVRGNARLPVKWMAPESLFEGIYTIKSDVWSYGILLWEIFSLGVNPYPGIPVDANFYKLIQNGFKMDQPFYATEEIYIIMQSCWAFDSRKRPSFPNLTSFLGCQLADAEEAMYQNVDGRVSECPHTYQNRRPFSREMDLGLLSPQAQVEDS
In words: Inhibition of FLT3 by time resolved fluorescence method.

The nature of data set [2]: AUC in po dosed Sprague-Dawley rat. The class given is ADME, organism-based. The conditions noted are these: plasma. The method, boiled down:
(§1)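 Overnight-fasted male SD rats got a single intravenous or oral dose, n = 3 per route. Vehicle was 10% N-methyl-2-pyrrolidone, 20% cremophor EL, 70% phosphate-buffered saline. Plasma was prepared from blood by centrifugation, stored at -80 °C and assayed by LC/MS/MS. Parameters came from noncompartmental analysis and are means of three animals.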

The nature of data set [3]: Tmax in po dosed Sprague-Dawley rat. Conditions: in vivo. The class given is ADME, organism-based. The essentials:
as §1

The target of data set [4] is T1, Receptor-type tyrosine-protein kinase FLT3. Description: Inhibition of FLT3 autophosphorylation in human RS4-11 cells by Western blot analysis. The class given is cell-based.
Data set [5] deals with MV4-11. In words: Cytotoxicity against human MV4-11 cells by MTT assay.
Data set [6] has as its target Platelet-derived growth factor receptor beta (Homo sapiens, UniProt P09619). In words: Inhibition of PDGFRbeta autophosphorylation by cell based Western blot analysis.
Data set [7] deals with Rattus norvegicus. Description: Volume of distribution at steady state in iv dosed Sprague-Dawley rat. The conditions noted are these: in vivo. The format is ADME, organism-based. The essentials: as §1
Data set [8] has as its target Receptor-type tyrosine-protein kinase FLT3 (Homo sapiens, UniProt P36888, ITD). In words: Inhibition of FLT3-ITD autophosphorylation in human MV4-11 cells by Western blot analysis. The format is cell-based. The method, boiled down: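 Cells were plated at 2-5 × 10⁵ per well and stimulated with the receptor ligand: SCF for c-Kit, VEGF-162 for KDR, FL for FLT-3. Blots were probed with anti-phosphotyrosine PY99 and reprobed with antibodies to c-Kit, KDR or FLT-3.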

A short description of data set [9]: Cmax in po dosed Sprague-Dawley rat. The class given is ADME, organism-based. Details: route oral. Conditions: in vivo. The method, boiled down:
as §1

Data set [10] can be described thus: AUC in iv dosed Sprague-Dawley rat. The conditions noted are these: plasma. The class given is ADME, organism-based. The essentials:
as §1

For data set [11], the system named is Rattus norvegicus. Description: Elimination half life in iv dosed Sprague-Dawley rat. The format is ADME, organism-based. The conditions noted are these: in vivo. The essentials: as §1
The nature of data set [12]: Oral bioavailability in Sprague-Dawley rat. The format is ADME, organism-based. Conditions: in vivo. The method, boiled down:
as §1

The target of data set [13] is Mast/stem cell growth factor receptor Kit (Homo sapiens, UniProt P10721). Description: Inhibition of c-Kit autophosphorylation in human Kasumi-1 cells by Western blot analysis. The format is cell-based.
Chain of Mast/stem cell growth factor receptor Kit (P10721 whole entry): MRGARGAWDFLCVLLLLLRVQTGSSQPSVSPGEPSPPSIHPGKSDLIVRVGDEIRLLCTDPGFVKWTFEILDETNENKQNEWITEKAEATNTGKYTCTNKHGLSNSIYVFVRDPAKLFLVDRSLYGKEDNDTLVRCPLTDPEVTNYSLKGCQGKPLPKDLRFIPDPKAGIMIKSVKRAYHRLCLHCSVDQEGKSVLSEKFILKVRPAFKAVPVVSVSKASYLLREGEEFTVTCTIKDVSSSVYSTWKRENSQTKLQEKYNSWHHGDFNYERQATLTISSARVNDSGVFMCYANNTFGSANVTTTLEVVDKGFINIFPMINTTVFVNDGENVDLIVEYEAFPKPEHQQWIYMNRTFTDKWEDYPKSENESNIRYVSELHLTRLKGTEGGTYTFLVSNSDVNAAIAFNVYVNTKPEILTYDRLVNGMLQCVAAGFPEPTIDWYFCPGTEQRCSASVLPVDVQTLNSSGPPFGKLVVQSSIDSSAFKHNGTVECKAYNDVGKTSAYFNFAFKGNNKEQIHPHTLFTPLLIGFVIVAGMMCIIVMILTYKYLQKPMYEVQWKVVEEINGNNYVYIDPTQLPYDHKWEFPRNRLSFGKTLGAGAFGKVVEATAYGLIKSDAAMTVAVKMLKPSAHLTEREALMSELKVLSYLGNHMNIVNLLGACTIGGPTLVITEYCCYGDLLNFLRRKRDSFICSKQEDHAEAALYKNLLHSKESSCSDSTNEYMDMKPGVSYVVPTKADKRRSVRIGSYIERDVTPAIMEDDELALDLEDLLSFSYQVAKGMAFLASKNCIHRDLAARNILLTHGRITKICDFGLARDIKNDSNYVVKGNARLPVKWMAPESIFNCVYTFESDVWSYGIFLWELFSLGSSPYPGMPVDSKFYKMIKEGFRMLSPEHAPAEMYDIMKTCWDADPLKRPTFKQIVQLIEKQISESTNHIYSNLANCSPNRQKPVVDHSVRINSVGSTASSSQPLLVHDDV
The subject of data set [14] is MV4-11. In words: Antitumor activity against human MV4-11 cells xenografted in BALB/c mouse assessed as inhibition of tumor growth at 50 mg/kg, po bid for 14 days measured on day 30. The format is functional. The essentials: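 Female BALB/c nude mice, 6-8 weeks old, were implanted s.c. in the right flank with 1 × 10⁷ MV4-11 cells. Dosing began at tumor size 200-300 mm³, with four mice per group randomized. Treatment was 50 mg/kg oral gavage b.i.d. for 14 days (day 16 to 29) in 10% NMP/20% Cremophor EL/70% saline vehicle. Calipers gave tumor volume = 0.5 × length × width².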

Data set [15] concerns the target Vascular endothelial growth factor receptor 2 (Homo sapiens, UniProt P35968). Description: Inhibition of KDR autophosphorylation in HUVEC by Western blot analysis. The format is cell-based.

Chain of Vascular endothelial growth factor receptor 2 (P35968 whole entry): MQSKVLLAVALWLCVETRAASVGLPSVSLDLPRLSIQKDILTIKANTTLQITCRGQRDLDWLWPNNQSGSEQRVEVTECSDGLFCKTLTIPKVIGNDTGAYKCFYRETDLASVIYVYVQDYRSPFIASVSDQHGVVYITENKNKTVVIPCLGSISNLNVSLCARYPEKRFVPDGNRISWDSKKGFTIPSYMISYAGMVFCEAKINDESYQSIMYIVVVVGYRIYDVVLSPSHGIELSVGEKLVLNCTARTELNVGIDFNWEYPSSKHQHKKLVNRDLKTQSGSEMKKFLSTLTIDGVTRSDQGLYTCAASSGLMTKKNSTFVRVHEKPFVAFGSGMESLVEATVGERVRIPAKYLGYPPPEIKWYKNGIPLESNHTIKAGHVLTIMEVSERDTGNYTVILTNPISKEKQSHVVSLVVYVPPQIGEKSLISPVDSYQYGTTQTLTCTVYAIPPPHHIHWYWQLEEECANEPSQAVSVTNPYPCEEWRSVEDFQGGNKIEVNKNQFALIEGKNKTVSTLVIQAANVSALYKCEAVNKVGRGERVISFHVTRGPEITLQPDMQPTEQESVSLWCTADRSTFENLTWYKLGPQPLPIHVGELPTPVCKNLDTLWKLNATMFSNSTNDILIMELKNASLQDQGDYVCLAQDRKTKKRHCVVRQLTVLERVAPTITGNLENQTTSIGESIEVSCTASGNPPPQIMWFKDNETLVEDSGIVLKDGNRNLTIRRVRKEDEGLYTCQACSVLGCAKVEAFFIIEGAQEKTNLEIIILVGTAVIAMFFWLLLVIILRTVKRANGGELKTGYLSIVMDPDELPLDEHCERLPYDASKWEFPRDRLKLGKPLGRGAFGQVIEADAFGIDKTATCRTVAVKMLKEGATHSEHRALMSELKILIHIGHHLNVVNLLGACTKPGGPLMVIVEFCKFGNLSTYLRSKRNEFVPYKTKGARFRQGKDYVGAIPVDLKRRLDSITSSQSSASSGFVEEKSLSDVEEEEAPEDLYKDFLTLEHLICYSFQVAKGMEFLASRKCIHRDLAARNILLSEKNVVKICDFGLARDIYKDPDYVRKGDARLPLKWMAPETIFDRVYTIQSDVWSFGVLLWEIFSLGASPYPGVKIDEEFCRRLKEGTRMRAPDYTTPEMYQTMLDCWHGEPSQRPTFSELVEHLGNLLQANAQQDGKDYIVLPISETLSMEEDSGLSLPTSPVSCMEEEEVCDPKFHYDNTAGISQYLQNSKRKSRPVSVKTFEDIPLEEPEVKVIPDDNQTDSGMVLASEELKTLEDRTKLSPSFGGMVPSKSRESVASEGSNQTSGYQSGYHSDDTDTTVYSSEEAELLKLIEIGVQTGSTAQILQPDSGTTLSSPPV
Chain of Platelet-derived growth factor receptor beta (P09619 whole entry): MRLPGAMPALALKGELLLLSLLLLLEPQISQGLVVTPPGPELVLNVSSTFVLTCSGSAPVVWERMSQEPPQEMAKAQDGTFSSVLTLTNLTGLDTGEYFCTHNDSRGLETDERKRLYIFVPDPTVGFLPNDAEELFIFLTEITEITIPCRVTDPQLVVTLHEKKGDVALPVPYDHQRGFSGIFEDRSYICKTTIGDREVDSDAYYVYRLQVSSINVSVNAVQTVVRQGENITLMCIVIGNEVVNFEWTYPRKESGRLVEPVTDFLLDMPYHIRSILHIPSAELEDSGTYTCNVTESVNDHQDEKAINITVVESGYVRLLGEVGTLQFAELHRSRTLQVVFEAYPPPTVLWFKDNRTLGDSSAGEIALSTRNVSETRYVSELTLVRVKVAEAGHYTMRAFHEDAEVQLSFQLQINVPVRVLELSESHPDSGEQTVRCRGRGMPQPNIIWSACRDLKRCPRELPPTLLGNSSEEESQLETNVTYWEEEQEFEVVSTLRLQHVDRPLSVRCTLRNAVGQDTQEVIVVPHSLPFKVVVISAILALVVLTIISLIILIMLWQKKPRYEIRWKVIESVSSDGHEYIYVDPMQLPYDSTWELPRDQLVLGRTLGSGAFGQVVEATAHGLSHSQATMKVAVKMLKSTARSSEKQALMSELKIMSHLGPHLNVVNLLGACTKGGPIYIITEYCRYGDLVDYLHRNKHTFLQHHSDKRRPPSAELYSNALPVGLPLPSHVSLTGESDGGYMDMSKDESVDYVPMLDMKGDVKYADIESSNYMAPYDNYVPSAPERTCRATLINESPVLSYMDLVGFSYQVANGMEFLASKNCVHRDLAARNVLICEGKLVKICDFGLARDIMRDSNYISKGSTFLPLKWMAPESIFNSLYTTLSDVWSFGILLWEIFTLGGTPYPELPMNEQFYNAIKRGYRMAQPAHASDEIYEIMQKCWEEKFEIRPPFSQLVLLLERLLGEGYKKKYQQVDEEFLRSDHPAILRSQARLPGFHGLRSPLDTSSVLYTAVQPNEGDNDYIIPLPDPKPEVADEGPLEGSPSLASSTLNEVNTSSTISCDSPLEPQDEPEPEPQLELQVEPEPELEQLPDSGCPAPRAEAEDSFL

Take `Cc1cc(/C=C2/C(=O)Nc3cc(F)ccc32)c2ccccc(OCCCN(C)C)c1-2`: half-maximal inhibition in data set [1] (IC50) was put at 742 nM.

As to `Cc1cc(/C=C2\C(=O)Nc3ccc(F)cc32)c2ccccc(OCCN3CCOCC3)c1-2`, in data set [1], the IC50 stood at 19 nM.

On to `O=C1Nc2ccccc2C1=Cc1ccc2cccccc1-2`, for which the IC50 in [1] turned out to be 470 nM.

In data set [1], `O=C1Nc2ccc(F)cc2/C1=C/c1ccc2cccccc1-2` registered an IC50 of over 1000 nM.

In turn, `O=C1Nc2ccc(Br)cc2/C1=C\c1ccc2cccccc1-2` returned an IC50 in data set [1] of over 1000 nM.

For the compound `O=C1Nc2ccc(Br)cc2/C1=C/c1ccc2cccccc1-2`, the half-maximal inhibitory concentration (IC50) in data set [1] is over 1000 nM.

`Cc1ccc2c(c1)/C(=C/c1ccc3cccccc1-3)C(=O)N2` yielded an IC50 in data set [1] of over 1000 nM.

For the compound `Cc1cc(/C=C2/C(=O)Nc3ccccc32)c2cccccc1-2`, the IC50 in [1] was over 1000 nM.

Compound `Cc1cc(/C=C2\C(=O)Nc3ccccc32)c2cccccc1-2` yielded a concentration for half-maximal inhibition (IC50) in data set [1] of over 1000 nM.

For the compound `Cc1cc(/C=C2/C(=O)Nc3ccc(F)cc32)c2cccccc1-2`, inhibition in [1] was half-maximal at 60 nM (IC50).

Consider `Cc1cc(/C=C2\C(=O)Nc3ccc(F)cc32)c2cccccc1-2`, for which it took 128 nM to reach half-maximal inhibition in data set [1] (IC50).

As for `O=C1Nc2ccc(F)cc2/C1=C/c1cc(F)c2cccccc1-2`, the midpoint of inhibition in data set [1], the IC50, lay at 23 nM.

In [1], `CN(C)S(=O)(=O)c1ccc2c(c1)/C(=C/c1ccc3cccccc1-3)C(=O)N2` showed an IC50 of over 1000 nM.

`Cc1cc(/C=C2\C(=O)Nc3ccc(F)cc32)c2ccccc(OCCCN3CCOCC3)c1-2` displayed an IC50 in data set [1] of 224 nM.

In turn, `Cc1cc(/C=C2/C(=O)Nc3ccc(F)cc32)c2ccccc(OCCCN(C)C)c1-2` returned an IC50 in data set [1] of 25 nM.

The compound `Cc1cc(/C=C2\C(=O)Nc3ccc(F)cc32)c2ccccc(OCCCN(C)C)c1-2` yielded an IC50 in data set [1] of 12 nM.

Take `CCN(CC)CCCOc1ccccc2c(/C=C3/C(=O)Nc4ccc(F)cc43)cc(C)c1-2`: in data set [1], 30 nM corresponded to half-maximal inhibition (IC50).

Compound `CCN(CC)CCCOc1ccccc2c(/C=C3\C(=O)Nc4ccc(F)cc43)cc(C)c1-2` showed a 50% inhibitory concentration (IC50) in data set [1] of 39 nM.

For `Cc1cc(/C=C2\C(=O)Nc3ncccc32)c2ccccc(OCCCN(C)C)c1-2`, in data set [1], half-maximal inhibition (IC50) required 1460 nM.

Regarding `Cc1cc(/C=C2\C(=O)Nc3ncc(F)cc32)c2ccccc(OCCCN3CCOCC3)c1-2`, it took 90 nM to reach half-maximal inhibition in [1] (IC50).

The compound `Cc1cc(/C=C2\C(=O)Nc3ncc(Br)cc32)c2ccccc(OCCCN3CCOCC3)c1-2` gave an IC50 in data set [1] of 86 nM.

In the case of `Cc1cc(/C=C2/C(=O)Nc3c(F)cccc32)c2ccccc(OCCCN(C)C)c1-2`, the IC50 in data set [1] was determined as 177 nM.

For `Cc1cc(/C=C2\C(=O)Nc3ccc(F)cc32)c2ccccc(OCCN3CCC(N(C)C)CC3)c1-2`, in data set [1], the IC50 was 18 nM.

For `Cc1cc(/C=C2\C(=O)Nc3ccc(F)c(F)c32)c2ccccc(OCCCN(C)C)c1-2`, the IC50 in [1] is 5 nM.

As to `CCN(CC)CCCOc1ccccc2c(/C=C3\C(=O)Nc4ccc(F)c(F)c43)cc(C)c1-2`, half-maximal inhibition in [1] (IC50) was put at 14 nM.

`Cc1cc(/C=C2\C(=O)Nc3ccc(F)c(F)c32)c2ccccc(OCCCN3CCOCC3)c1-2` gave an IC50 in [1] of 12 nM.

Compound `Cc1cc(/C=C2\C(=O)Nc3ccc(F)c(F)c32)c2ccccc(OCCCN3CCCCC3)c1-2` had an IC50 in data set [1] of 17 nM.

Consider `Cc1cc(C=C2C(=O)Nc3ccc(F)cc32)c2ccccc(OCCN3CCC[C@H]3CO)c1-2` (mixture of isomers), for which the AUC in data set [2] came out at 3220 ng·h/mL; in data set [10] it was 1410 ng·h/mL. Further, the time of peak concentration (Tmax) in data set [3] worked out at 2 h. Also, the IC50 was 98 nM in [1]; 70 nM in [4]; 87 nM in the data set with MV4-11 [5]; 28 nM in data set [6]; 67 nM in data set [8]; 44 nM in data set [13]. Besides, in data set [15], inhibition was half-maximal at 186 nM (IC50). Besides, the Vss/F with Rattus norvegicus [7] is 1.2324 L/kg. In data set [9], this compound gave a Cmax of 566 ng/mL. The t1/2 in the data set with Rattus norvegicus [11] turned out to be 1.8 h. For the same compound, the bioavailability in data set [12] is 22.8%. In the data set with MV4-11 [14], the inhibition in vivo at 50 mg/kg was 99%.
